# Where a name gives a salt, the structure may show the parent alone.
# Experiments:
# MOR = assay: Ca2+ mobilization; format: cell-based; conditions: agonist; HEK-293 with chimeric G-protein delta6-Gqi4-myr
# In short: (§1)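 HEK-293 cells stably expressing the receptor, grown in DMEM with 10% FCS at 37 °C in 7% CO2, were transiently transfected with Δ6-Gqi4-myr (100 ng per 60,000 cells). After one day, cells were loaded with Ca2+ dye for 60 min and stimulated with increasing ligand concentrations to give dose–response curves and EC50. Each experiment was run at least three times in triplicate; values are means ± SEM.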
# KOR = assay: Ca2+ mobilization; format: cell-based; conditions: agonist; HEK-293 with chimeric G-protein delta6-Gqi4-myr
# In short: as §1
smiles,measurement,setting,value
"COC(=O)N1CCN(C(=O)Cc2ccc(Cl)c(Cl)c2)C(CN2CCCC2)C1 (centres unmarked) [GR89, 696, 4-[(3,4-Dichlorophenyl)acetyl]-3-(1-pyrrolidinylmethyl)-1-piperazine-carboxylic acid methyl ester fumarate]",pEC50 (M) / MOR,MOR,7.2 ± 0.2 pEC50 (M)
same,pEC50 (M) / KOR,KOR,10.1 ± 0.2 pEC50 (M)
